Reference: ChEMBL document CHEMBL1137574, “Synthesis and structure-activity relationship for a novel class of potent and selective carbamate-based inhibitors of hormone selective lipase with acute in vivo antilipolytic effects” (J Med Chem, 2007)

Legend:
[1] = Clearance in Sprague-Dawley rat at 1.1 mg/kg, iv and 2.2 mg/kg, po; assay type: ADME, organism-based; conditions: in vivo
Outline: (§1)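 Rat PK study, one rat per time point. Dosed i.v. and p.o. by gavage in 10% hydroxypropyl cyclodextrin in phosphate buffer pH 7.0; one compound was given in 20% Tween 80 plus 5% glucose in phosphate buffer pH 7.0. Plasma was diluted 1:1 with 10% methanol and centrifuged, then quantified by turbulent-flow chromatography–MS/MS against plasma calibration curves spanning 10-3000 ng/mL.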

[2] = Oral bioavailability in Sprague-Dawley rat at 2.2 mg/kg, po; assay type: ADME, organism-based; conditions: in vivo; outline: as §1
[3] = biological target: Cytochrome P450 2D6 (Homo sapiens, UniProt P10635); test: Inhibition of CYP2D6 in human liver microsome; assay type: ADME; conditions: microsomes
Outline: (§2)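 Pooled human liver microsomes (0.1 mg, ≥15 donors) incubated 10 min at 37 °C with 1 mM NADPH and test compound at 20 µM, in triplicate. Substrates at Km: CYP1A2, 14C-phenacetin 40 µM; CYP2D6, 14C-dextromethorphan 3 µM. Conversion read by charcoal extraction then scintillation counting of the supernatant.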

[4] = biological target: T1, Cytochrome P450 1A2 (Homo sapiens, UniProt P05177); test: Inhibition of CYP1A2 in human liver microsome; assay type: ADME; conditions: microsomes; outline: as §2
T1 sequence (P05177 whole entry): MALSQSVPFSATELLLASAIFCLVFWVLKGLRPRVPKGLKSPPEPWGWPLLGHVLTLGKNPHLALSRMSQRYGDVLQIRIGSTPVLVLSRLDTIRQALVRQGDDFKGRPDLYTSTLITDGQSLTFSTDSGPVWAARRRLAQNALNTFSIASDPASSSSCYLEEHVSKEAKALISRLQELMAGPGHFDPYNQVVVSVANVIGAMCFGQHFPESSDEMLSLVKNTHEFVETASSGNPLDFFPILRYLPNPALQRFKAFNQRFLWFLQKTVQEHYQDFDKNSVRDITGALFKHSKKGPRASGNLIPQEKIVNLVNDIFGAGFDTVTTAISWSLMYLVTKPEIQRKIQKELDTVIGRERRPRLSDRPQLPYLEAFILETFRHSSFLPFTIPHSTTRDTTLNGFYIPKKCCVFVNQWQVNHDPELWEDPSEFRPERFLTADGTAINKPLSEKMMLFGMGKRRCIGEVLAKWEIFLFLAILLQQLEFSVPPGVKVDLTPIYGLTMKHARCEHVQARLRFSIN

[5] = Cmax in Sprague-Dawley rat at 1.1 mg/kg, iv and 2 mg/kg, po; assay type: ADME, organism-based; conditions: in vivo; outline: as §1
[6] = biological target: Cytochrome P450 2C9 (Homo sapiens, UniProt P11712); test: Inhibition of CYP2C9 in human liver microsome; assay type: ADME; conditions: microsomes
[7] = test system: Rattus norvegicus; test: Antilipolytic activity in Sprague-Dawley rat at 10 mg/kg, po; assay type: ADME, organism-based; set-up: dose 10 mg/kg, route oral; conditions: in vivo
Outline: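 Male Sprague-Dawley rats, 12 weeks old, fasted overnight; single 10 mg/kg p.o. dose (n = 4 per group; vehicle n = 8). Orbital plexus blood under isoflurane taken at baseline (0.5 h predose) and 1, 3 and 5 h postdose into EDTA tubes with 0.1% NaF. Plasma glycerol measured on an automated analyzer as the antilipolytic endpoint.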

[8] = Cmax in Sprague-Dawley rat at 1.2 mg/kg, iv and […] mg/kg, po; assay type: ADME, organism-based; conditions: in vivo, 2.4 mg/kg
[9] = Clearance in Sprague-Dawley rat at 1.2 mg/kg, iv and […] mg/kg, po; assay type: ADME, organism-based; conditions: in vivo
[10] = biological target: Acetylcholinesterase (Homo sapiens, UniProt P22303); test: Inhibition of acetylcholine esterase
Outline: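 Acetylcholinesterase activity measured with acetylthiocholine substrate. Inhibitor at six concentrations in 5-fold steps from a maximum of 100 µM, duplicate measurements averaged. IC50 from variable-slope sigmoidal dose-response fit.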

[11] = Oral bioavailability in Sprague-Dawley rat at 2.4 mg/kg, po; assay type: ADME, organism-based; conditions: in vivo
Outline: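 Male Sprague-Dawley rats, 12 weeks old, dosed by oral gavage and i.v. in 10% hydroxypropyl cyclodextrin in phosphate buffer pH 7.0, with one rat per time point. Plasma was diluted 1:1 in 10% methanol, centrifuged and quantified by turbulent-flow chromatography–tandem MS against plasma calibration curves (10-3000 ng/mL).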

Sequence of Cytochrome P450 2D6 (P10635 whole entry): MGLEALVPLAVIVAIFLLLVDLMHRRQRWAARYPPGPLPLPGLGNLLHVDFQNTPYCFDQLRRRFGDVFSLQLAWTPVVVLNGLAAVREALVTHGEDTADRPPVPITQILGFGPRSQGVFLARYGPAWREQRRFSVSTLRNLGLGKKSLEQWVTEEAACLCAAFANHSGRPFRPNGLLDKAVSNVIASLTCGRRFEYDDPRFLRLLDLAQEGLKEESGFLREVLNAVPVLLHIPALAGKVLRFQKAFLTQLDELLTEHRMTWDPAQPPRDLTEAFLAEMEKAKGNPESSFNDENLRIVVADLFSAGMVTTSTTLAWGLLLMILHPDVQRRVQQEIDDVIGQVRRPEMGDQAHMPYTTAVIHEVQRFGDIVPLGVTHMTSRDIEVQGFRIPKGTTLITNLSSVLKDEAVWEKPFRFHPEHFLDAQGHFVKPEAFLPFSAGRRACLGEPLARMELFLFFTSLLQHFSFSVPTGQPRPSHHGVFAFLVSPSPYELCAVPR
Sequence of Cytochrome P450 2C9 (P11712 whole entry): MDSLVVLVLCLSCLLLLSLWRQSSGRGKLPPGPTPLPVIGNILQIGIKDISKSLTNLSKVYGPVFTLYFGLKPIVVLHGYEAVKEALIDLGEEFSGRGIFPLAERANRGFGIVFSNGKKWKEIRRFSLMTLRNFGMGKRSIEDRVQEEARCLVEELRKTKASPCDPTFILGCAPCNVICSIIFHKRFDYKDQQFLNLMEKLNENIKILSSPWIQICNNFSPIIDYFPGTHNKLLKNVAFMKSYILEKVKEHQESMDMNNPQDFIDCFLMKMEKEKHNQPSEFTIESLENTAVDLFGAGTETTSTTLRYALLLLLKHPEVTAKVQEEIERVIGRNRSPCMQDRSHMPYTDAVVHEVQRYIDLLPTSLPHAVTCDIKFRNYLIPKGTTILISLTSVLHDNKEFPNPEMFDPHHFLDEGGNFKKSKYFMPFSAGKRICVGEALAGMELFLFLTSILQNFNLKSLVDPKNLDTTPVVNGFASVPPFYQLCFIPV
Sequence of Acetylcholinesterase (P22303 whole entry): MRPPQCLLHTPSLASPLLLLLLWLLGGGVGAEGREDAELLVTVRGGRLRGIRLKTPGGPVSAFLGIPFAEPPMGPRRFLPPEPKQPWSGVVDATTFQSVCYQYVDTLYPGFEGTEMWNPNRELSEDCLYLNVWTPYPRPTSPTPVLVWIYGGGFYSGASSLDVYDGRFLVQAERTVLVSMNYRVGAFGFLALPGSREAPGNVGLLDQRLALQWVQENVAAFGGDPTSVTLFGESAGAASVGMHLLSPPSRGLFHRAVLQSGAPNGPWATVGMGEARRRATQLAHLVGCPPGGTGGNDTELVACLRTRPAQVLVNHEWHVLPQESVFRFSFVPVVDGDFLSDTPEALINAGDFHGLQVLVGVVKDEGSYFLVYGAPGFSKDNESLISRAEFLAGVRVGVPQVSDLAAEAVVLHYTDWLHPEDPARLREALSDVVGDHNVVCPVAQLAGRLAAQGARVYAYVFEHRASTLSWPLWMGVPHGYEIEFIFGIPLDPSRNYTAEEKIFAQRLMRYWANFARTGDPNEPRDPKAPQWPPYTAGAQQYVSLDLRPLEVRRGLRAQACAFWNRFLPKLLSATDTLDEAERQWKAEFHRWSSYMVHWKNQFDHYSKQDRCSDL

| Compound | clearance [1] | bioavailability [2] | Activity [3] | Activity [4] | Cmax [5] | Activity [6] | Activity [7] | Cmax [8] | clearance [9] | IC50 [10] | bioavailability [11] |
| --- | --- | --- | --- | --- | --- | --- | --- | --- | --- | --- | --- |
| O=C(Oc1ccc(Oc2ccc(C(F)(F)F)cn2)cc1)N1CCC(CO)CC1 | 46 mL/min/kg | 10% | Not Active | Not Active | 60 ng/mL | Not Active | Active | – | – | – | – |
| O=C(Oc1ccc(Oc2ccc(C(F)(F)F)cn2)cc1)N1CCC(O)CC1 | – | – | Not Active | Not Active | – | Not Active | Active | 1220 ng/mL | 9 mL/min/kg | > 50 µM | 56% |
